Source: ChEMBL document CHEMBL3526048, “In vitro metabolism of rivoglitazone, a novel peroxisome proliferator-activated receptor γ agonist, in rat, monkey, and human liver microsomes and freshly isolated hepatocytes” (Drug Metab Dispos, 2011)

Tests used:
[1] = biological target: T1, UDP-glucuronosyltransferase 2B7 (Homo sapiens, UniProt P16662); test: Activity of human UGT2B7 expressed in microsomes isolated from baculovirus infected insect cell assessed as enzyme-mediated 2-hydroxy-3-(4-((6-methoxy-1-methyl-1H-benzo[d]imidazol-2-yl)methoxy)phenyl)propanamide formation at 20 uM after 4 hrs by radio-HPLC/LC-MS/MS analysis in presence of NADPH-generating system and NADPH-generating system/SAM in presence of UDPGA and UDPGA/SAM; assay type: ADME
T1 sequence (P16662 whole entry): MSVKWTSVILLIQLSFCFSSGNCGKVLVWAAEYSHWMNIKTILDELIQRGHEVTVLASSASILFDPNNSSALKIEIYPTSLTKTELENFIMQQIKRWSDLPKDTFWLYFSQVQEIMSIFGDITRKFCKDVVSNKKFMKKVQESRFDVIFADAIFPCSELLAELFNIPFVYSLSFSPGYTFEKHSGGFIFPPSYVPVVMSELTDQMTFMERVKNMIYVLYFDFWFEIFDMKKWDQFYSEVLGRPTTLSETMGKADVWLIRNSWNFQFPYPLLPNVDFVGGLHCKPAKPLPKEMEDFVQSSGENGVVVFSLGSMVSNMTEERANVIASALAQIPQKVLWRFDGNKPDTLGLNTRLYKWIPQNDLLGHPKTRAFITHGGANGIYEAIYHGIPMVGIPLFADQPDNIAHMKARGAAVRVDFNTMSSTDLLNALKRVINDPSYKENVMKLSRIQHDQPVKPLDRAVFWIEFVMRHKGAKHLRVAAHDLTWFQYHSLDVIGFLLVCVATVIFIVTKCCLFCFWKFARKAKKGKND

Cytochrome P450 2C9 [2] = biological target: T2, Cytochrome P450 2C9 (Homo sapiens, UniProt P11712); test: Activity of human CYP2C9 expressed in microsomes isolated from baculovirus infected insect cell assessed as enzyme-mediated 3-(4-((6-methoxy-1-methyl-1H-benzo[d]imidazol-2-yl)methoxy)phenyl)-2-(methylsulfonyl)propanamide formation at 20 uM after 2 hrs by radio-HPLC/LC-MS/MS analysis in presence of NADPH-generating system/SAM; assay type: ADME
Cytochrome P450 3A5 [3] = biological target: T3, Cytochrome P450 3A5 (Homo sapiens, UniProt P20815); test: Activity of human CYP3A5 expressed in microsomes isolated from baculovirus infected insect cell assessed as enzyme-mediated 2-amino-3-((1-carboxy-2-(4-((6-methoxy-1-methyl-1H-benzo[d]imidazol-2-yl)methoxy)phenyl)ethyl)disulfanyl)propanoic acid formation at 20 uM after 2 hrs by radio-HPLC/LC-MS/MS analysis; assay type: ADME
In short: (§1)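 Baculovirus-insect-cell microsomes expressing the human CYP (1 mg/ml protein) were incubated with [14C]rivoglitazone (20 μM) in 50 mM potassium phosphate (pH 7.4) or 100 mM Tris-HCl (pH 7.5) with an NADPH-generating system (2 mM NADP+, 20 mM glucose 6-phosphate, 2 units/ml G6PDH, 10 mM MgCl2) for 2 h at 37°C. Insect-cell control supersomes served as the control. Reactions were stopped with acetonitrile, and the concentrated supernatants were analysed by radio-HPLC, LC-MS and LC-MS/MS.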

Liver microsome = test: Drug metabolism in human liver microsomes assessed as formation of 3-(4-((6-methoxy-1-methyl-1H-benzo[d]imidazol-2-yl)methoxy)phenyl)-2-(methylthio)propanoic acid at 20 uM after 2 to 4 hrs by radio-HPLC/LC-MS/MS analysis in presence of NADPH-generating system/SAM and UDPGA/SAM; assay type: ADME
[4] = Drug metabolism in rat hepatocytes assessed as formation of 3-(4-((6-methoxy-1-methyl-1H-benzo[d]imidazol-2-yl)methoxy)phenyl)-2-(methylsulfonyl)propanamide at 30 uM after 3 hrs by radio-HPLC/LC-MS/MS analysis in presence of NADPH-generating system/SAM; assay type: ADME, cell-based, Hepatocyte
Cytochrome P450 2C9 [5] = biological target: T2, Cytochrome P450 2C9; test: Activity of human CYP2C9 expressed in microsomes isolated from baculovirus infected insect cell assessed as enzyme-mediated 2-mercapto-3-(4-((6-methoxy-1-methyl-1H-benzo[d]imidazol-2-yl)methoxy)phenyl)propanoic acid formation at 20 uM after 2 hrs by radio-HPLC/LC-MS/MS analysis in presence of NADPH-generating system; assay type: ADME; in short: as §1
[6] = Drug metabolism in monkey hepatocytes assessed as formation of 3-(4-((6-methoxy-1-methyl-1H-benzo[d]imidazol-2-yl)methoxy)phenyl)-2-(methylsulfonyl)propanamide at 30 uM after 3 hrs by radio-HPLC/LC-MS/MS analysis in presence of NADPH-generating system/SAM; conditions: cynomolgus monkey
[7] = biological target: T4, UDP-glucuronosyltransferase 1A3 (Homo sapiens, UniProt P35503); test: Activity of human UGT1A3 expressed in microsomes isolated from baculovirus infected insect cell assessed as enzyme-mediated 2-((4-((2,4-dioxothiazolidin-5-yl)methyl)phenoxy)methyl)-1-methyl-1H-benzo[d]imidazol-6-yl hydrogen sulfate formation at 20 uM after 4 hrs by radio-HPLC/LC-MS/MS analysis; assay type: ADME
T4 sequence (P35503 whole entry): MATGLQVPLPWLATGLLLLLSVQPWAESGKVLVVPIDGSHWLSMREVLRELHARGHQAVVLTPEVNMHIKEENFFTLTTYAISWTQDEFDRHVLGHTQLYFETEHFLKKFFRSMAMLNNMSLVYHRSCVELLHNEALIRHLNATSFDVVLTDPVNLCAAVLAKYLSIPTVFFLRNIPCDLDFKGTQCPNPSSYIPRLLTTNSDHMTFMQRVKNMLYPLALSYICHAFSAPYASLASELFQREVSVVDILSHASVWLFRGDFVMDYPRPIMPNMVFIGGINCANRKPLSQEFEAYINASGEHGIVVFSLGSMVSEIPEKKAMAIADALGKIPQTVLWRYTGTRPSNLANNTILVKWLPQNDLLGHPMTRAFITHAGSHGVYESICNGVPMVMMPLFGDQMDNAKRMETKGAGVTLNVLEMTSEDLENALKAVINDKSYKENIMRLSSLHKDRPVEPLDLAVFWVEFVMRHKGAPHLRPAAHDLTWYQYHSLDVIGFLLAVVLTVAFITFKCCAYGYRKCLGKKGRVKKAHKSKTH
In short: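 Alamethicin (50 μg/mg protein, 15 min on ice) pretreated expressed human UGT microsomes (1 mg/ml protein) from baculovirus-infected insect cells. Incubation with [¹⁴C]rivoglitazone (20 μM) in 100 mM Tris-HCl (pH 7.5) with 10 mM MgCl₂, started by 5 mM UDPGA, 4 h at 37°C with shaking. UGT insect-cell control supersomes were run alongside. Acetonitrile stop, concentrated supernatant analysed by radio-HPLC, LC-MS and LC-MS/MS.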

Plasma = test: Drug metabolism in po dosed monkey plasma assessed as formation of 5-(4-((6-methoxy-1H-benzo[d]imidazol-2-yl)methoxy)benzyl)thiazolidine-2,4-dione; assay type: ADME, organism-based, Macaca mulatta; conditions: rhesus monkey, in vivo
Cytochrome P450 3A5 [8] = biological target: T3, Cytochrome P450 3A5; test: Activity of human CYP3A5 expressed in microsomes isolated from baculovirus infected insect cell assessed as enzyme-mediated (2S,3S,4S,5R,6R)-3,4,5-trihydroxy-6-(5-(4-((6-methoxy-1-methyl-1H-benzo[d]imidazol-2-yl)methoxy)benzyl)-2,4-dioxothiazolidin-3-yl)tetrahydro-2H-pyran-2-carboxylic acid formation at 20 uM after 2 hrs by radio-HPLC/LC-MS/MS analysis in presence of UDPGA and UDPGA/SAM; assay type: ADME

T2 sequence (P11712 whole entry): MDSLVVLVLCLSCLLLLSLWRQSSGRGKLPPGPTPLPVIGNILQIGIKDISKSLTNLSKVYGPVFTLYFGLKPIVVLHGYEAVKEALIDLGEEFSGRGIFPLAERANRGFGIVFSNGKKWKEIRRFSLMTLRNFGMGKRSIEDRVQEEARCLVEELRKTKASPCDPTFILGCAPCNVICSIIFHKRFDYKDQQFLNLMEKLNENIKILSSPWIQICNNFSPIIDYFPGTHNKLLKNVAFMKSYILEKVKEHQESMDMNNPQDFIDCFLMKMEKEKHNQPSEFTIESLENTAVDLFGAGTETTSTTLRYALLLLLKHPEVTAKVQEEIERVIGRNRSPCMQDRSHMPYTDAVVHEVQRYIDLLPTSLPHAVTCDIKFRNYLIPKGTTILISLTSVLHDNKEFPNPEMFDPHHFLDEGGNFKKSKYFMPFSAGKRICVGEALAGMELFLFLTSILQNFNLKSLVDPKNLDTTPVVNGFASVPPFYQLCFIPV
T3 sequence (P20815 whole entry): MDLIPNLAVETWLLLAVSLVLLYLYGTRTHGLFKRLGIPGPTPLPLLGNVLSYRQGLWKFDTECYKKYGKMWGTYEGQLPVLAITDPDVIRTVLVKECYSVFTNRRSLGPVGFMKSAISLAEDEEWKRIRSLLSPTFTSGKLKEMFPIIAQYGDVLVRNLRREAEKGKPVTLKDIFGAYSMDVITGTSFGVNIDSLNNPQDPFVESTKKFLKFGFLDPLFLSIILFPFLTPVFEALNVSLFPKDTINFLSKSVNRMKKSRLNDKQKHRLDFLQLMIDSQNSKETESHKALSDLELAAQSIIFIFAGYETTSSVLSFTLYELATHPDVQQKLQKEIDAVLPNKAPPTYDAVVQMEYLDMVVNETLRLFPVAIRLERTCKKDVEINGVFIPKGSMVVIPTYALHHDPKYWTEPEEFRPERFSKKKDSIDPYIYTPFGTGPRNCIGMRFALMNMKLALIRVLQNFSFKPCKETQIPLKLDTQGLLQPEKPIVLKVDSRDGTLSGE

- Drug metabolism [1]: metabolite_not_detected
- Drug metabolism (Cytochrome P450 2C9 [2]): metabolite_not_detected
- Drug metabolism (Cytochrome P450 3A5 [3]): metabolite_not_detected
- Drug metabolism (Liver microsome): metabolite_detected
- Drug metabolism [4]: metabolite_detected
- Drug metabolism (Cytochrome P450 2C9 [5]): metabolite_detected
- Drug metabolism [6]: metabolite_not_detected
- Drug metabolism [7]: metabolite_not_detected
- Drug metabolism (Plasma): metabolite_detected
- Drug metabolism (Cytochrome P450 3A5 [8]): metabolite_not_detected
Structure (SMILES): COc1ccc2nc(COc3ccc(C[14CH]4SC(=O)NC4=O)cc3)n(C)c2c1.Cl (racemic)
